Many of the other results were omitted from the sample, so hits are more common in it than they were.
STK33 inh – inhibitors of purified STK33 kinase, primary screen, biochemical, ADP-Glo luminescence, homogeneous, cell-free. inhibition, % at 10 µM. AID 2661, 2010. 320,000 tested, 0.073% active. MBP phosphorylation. Serine/threonine-protein kinase 33 (Homo sapiens), Q9BYT3;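 active = inhibition at or above 25%, using the most active replicate where run in duplicate; inactive = inhibition below 25%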
GSK3B inh – human GSK3beta kinase inhibitors, primary screen, biochemical, cell-free homogeneous, HTS | activity score (negative = inhibition), % at 10 µM | 300,000 tested, 0.038% active | GST-GSK3beta kinase, ADP-Glo luminescence, 60 min; hits give low values;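 active = more than half of replicate wells score below -50%, meaning over 50% inhibition versus plate controls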
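Assay system: GST-tagged human GSK3beta kinase, cell-free; Input: 1.6 ng GSK3beta; Medium: Tris/MgCl2 kinase buffer; Timing: 60 min enzyme reaction, room temperature; Signal: ADP-Glo luminescence quantifying ADP generated by kinase; Evaluation: score relative to plate controls; Benchmarks: DMSO neutral wells and GW8510 at 20 µM as positive.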
GSK3 alpha inh – blockers of GSK3A enzyme activity – biochemical, luminescence, cell-free homogeneous, HTS, primary screen | Glycogen synthase kinase-3 alpha (Homo sapiens), P49840 | GSK-3 alpha kinase, ADP-Glo luminescence, 60 min | inhibition, % at 10 µM | 320,000 tested, 0.1% active | AID 2650, 2010;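 active = more than half of replicates show inhibition above 20%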;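 also: GST-tagged GSK-3 alpha with peptide substrate and 25 µM ATP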
Target sequence (P49840 whole entry, looked up): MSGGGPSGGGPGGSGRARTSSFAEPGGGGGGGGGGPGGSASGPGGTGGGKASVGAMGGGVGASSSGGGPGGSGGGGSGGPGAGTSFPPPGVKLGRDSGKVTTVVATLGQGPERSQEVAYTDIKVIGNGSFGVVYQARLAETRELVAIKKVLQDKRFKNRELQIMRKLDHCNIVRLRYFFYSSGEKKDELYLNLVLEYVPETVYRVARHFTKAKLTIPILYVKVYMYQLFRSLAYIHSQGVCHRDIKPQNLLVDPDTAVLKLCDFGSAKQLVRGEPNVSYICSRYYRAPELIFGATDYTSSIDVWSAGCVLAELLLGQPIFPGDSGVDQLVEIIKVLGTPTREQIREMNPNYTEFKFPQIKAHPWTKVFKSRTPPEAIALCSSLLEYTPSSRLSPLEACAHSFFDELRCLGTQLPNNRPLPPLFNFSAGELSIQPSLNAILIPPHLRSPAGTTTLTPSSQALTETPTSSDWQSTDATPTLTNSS
DYRK1A inh – rat Dyrk1A kinase inhibitors, primary screen, biochemical, single point, plate reader; inhibition, % at 12.5 µM; ADP-Glo luminescence, NFATc1 peptide; 310,000 tested, 0.43% active; Dual specificity tyrosine-phosphorylation-regulated kinase 1A (Rattus norvegicus), Q63470; in the data active = inhibition above about 50%
ADP-Glo artifact – ADP-Glo luciferase interference without Dyrk1A, dose response, artefact control for Dyrk1A inhibitor project, biochemical, luminescence, cherry-pick, set 02 | AC50, µM (doses to about 12 µM) | ADP-Glo luciferase artifact assay, no Dyrk1A | shares compounds with DYRK1A inh | AID 588348, 2011 | 1,300 tested, under 10 active;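 active = fitted half-maximal dose AC50 no more than ten times the top valid tested dose, with luminescence dropping as dose rises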
Large screens that a line does not name were inactive (follow-up assays come after a bar, where shown); ! = a repeat was not active.

COc1cc2cccc(OC)c(=O)c2c(O)c1OC	none
O=c1c(O)c(-c2ccc(O)cc2)oc2cc(O)cc(O)c12	DYRK1A inh 59.0 | ADP-Glo artifact inactive
CSc1cccc(NC(=O)c2c(Cl)cnn2C)c1	DYRK1A inh 52.8 | ADP-Glo artifact inactive
Clc1ccc(CSc2nnc(-c3ccncc3)o2)cc1	none
COc1ccc2c(c1)CCc1cnc(N)nc1-2	none (no result: DYRK1A inh)
COc1ccc(/C=C(\NC(=O)c2ccccc2)C(=O)NCc2ccco2)cc1OC	none
COc1cccc(-c2nnc3n2N=C(C(C)(C)C)CS3)c1	DYRK1A inh 79.3 (no result: GSK3 alpha inh) | ADP-Glo artifact inactive
O=c1c(O)c(-c2ccc(O)c(O)c2)oc2cc(O)ccc12	DYRK1A inh 87.7 (no result: STK33 inh, GSK3B inh, GSK3 alpha inh) | ADP-Glo artifact inactive
CCOc1ccc2noc3c2c1C(=O)c1ccccc1-3	none
COc1ccccc1C1CCN(c2cc(O)ccc2[N+](=O)[O-])CC1	DYRK1A inh 53.5 | ADP-Glo artifact inactive
CC(=O)c1c[nH]c(C(=O)NCc2cccc(C(F)(F)F)c2)c1	none
Fc1ccccc1-c1nc(-c2ccc(-c3nn[nH]n3)cc2)no1	DYRK1A inh 58.6 (no result: GSK3B inh) | ADP-Glo artifact inactive
Cc1ccc(CNC(=O)c2cc3c(=O)n(C)c4ccccc4c3n2C)o1	DYRK1A inh 62.4 (no result: GSK3 alpha inh) | ADP-Glo artifact inactive
COc1ccccc1N1CCN(C(=O)c2cc(S(=O)(=O)N3CCOCC3)ccc2C)CC1	none (no result: STK33 inh, GSK3B inh, GSK3 alpha inh)
O=c1c(OC2OC(CO)C(O)C(O)C2O)c(-c2ccc(O)c(O)c2)oc2cc(O)cc(O)c12 (stereo not drawn)	DYRK1A inh 75.1 | ADP-Glo artifact inactive
CC(=O)Nc1ccc(NC(=O)C(NS(=O)(=O)c2cccc3nsnc23)C(C)C)cc1 (stereo not drawn)	none
Cc1cc(/C=N/Nc2ccc([N+](=O)[O-])cn2)c(C)n1-c1ccccc1	none
CN=Cc1sc2ccccc2c1O	none
O=C1c2ccccc2-c2onc3ccc(N4CCCC4)c1c23	DYRK1A inh 76.7 (no result: STK33 inh, GSK3 alpha inh) | ADP-Glo artifact inactive
Cc1ccc(-n2c(=O)c3c4c(sc3n3c(=S)[nH]nc23)CCC4)cc1	none
CCOC(=O)C1=C(C)OC(N)=C(C#N)C1c1cc2c(cc1Br)OCO2 (stereo not drawn)	DYRK1A inh 54.2 | ADP-Glo artifact inactive
CC(C)(C)C1CCc2sc(C(=O)NNC(=O)CCl)cc2C1 (stereo not drawn)	none (no result: STK33 inh, GSK3 alpha inh)
CCN1CCN(C(=O)c2cc(-c3ccco3)nc3ccccc23)CC1	none (no result: GSK3B inh)
Cc1cc(C(C#N)c2ccccc2)n2ncnc2n1 (stereo not drawn)	none (no result: GSK3B inh)
Cc1ccc(S(=O)(=O)/N=C2\C=C(Nc3cccc(C(=O)O)c3)C(=O)c3ccccc32)c(C)c1	DYRK1A inh 75.8 | ADP-Glo artifact inactive
Cn1c(C(=O)N2CCCC2)cc2c(=O)n(C)c3ccccc3c21	DYRK1A inh 75.0 (no result: STK33 inh, GSK3B inh, GSK3 alpha inh) | ADP-Glo artifact inactive
Cc1c(C#N)c(O)[nH]c(=O)c1N=Nc1ccc(Cl)c(C(=O)O)c1	none
Cc1ccc2oc(=O)c3cnn(CC(=O)NC4CCCCC4C)c3c2c1 (stereo not drawn)	DYRK1A inh 61.3 | ADP-Glo artifact inactive
Cc1cc(-c2ccc(C(=O)O)s2)cnc1N	DYRK1A inh 65.3 | ADP-Glo artifact inactive
COc1cc(/C=C2/SC(N)=NC2=O)ccc1Oc1ccc([N+](=O)[O-])cc1[N+](=O)[O-]	none
Nc1ccc2c(c1)C(=O)C(=O)c1ccccc1-2	DYRK1A inh 88.8 | ADP-Glo artifact inactive
Cc1nnc2c3ccccc3c(-c3ccc(O)cc3)nn12	none (no result: GSK3 alpha inh)
Nc1c(SCCC(=O)O)ccc2c1C(=O)c1ccccc1C2=O	none
O=C(O)c1ccc2c(c1)S(=O)(=O)c1cc(Cl)ccc1C2=O	GSK3 alpha inh 74.4, DYRK1A inh 65.5 (no result: GSK3B inh) | ADP-Glo artifact inactive
COc1cc(-c2cn(S(=O)(=O)c3cccc4nsnc34)nc2N)cc(OC)c1OC	DYRK1A inh 82.5 | ADP-Glo artifact inactive
O=c1ccn([C@@H]2O[C@H](CNS(=O)(=O)C3CC3)[C@@H](O)[C@H]2O)c(=O)[nH]1	none (no result: STK33 inh, GSK3B inh, GSK3 alpha inh)
COc1ccc(/C=C(\C#N)C(=O)N=CN(C)C)cc1	none (no result: GSK3 alpha inh)
COCCNc1cc(C)nc2c(-c3ccccc3OC)c(C)nn12	DYRK1A inh 57.2 | ADP-Glo artifact inactive
CCCOc1ccc(/C=N/NC(=O)CN2CCCCC2)cc1	DYRK1A inh 70.7 | ADP-Glo artifact inactive
CC(=O)Nc1ccc(NC(=O)Nc2ccc3c(c2)N(C)C(=O)CS3)cc1	none (no result: STK33 inh, GSK3 alpha inh)
CCN(CC)C(=O)Oc1ccc2c(c1)O/C(=C\c1ccco1)C2=O	DYRK1A inh 52.6 | ADP-Glo artifact inactive
COc1cc(O)c2c(=O)c3c(O)ccc(O)c3oc2c1	DYRK1A inh 68.2 (no result: STK33 inh, GSK3B inh, GSK3 alpha inh) | ADP-Glo artifact inactive
COc1ccc(OCC(=O)Nc2ccc(Cl)cc2)cc1	none
Cc1ccc(CN2CCN(c3ncccn3)CC2)o1	DYRK1A inh 56.4 | ADP-Glo artifact inactive
O=C(CSc1nc(-c2cccs2)cc(C(F)(F)F)n1)NCCCn1ccnc1	none
CNC(=O)c1cc2c(s1)-c1ccccc1CC2	DYRK1A inh 52.8 | ADP-Glo artifact inactive
O=C(CSc1nc(-c2ccco2)cc(C(F)(F)F)n1)NCCCn1ccnc1	DYRK1A inh 57.9 | ADP-Glo artifact inactive
COC1=C/C(=C/c2c(N)n3c(nc2=O)sc2cc(S(C)(=O)=O)ccc23)C=CC1=O	none
CCOC(=O)C1CCCN(c2c(N3CCC(N4CCCCC4)CC3)c(=O)c2=O)C1 (stereo not drawn)	none
CC(C)(C)C1=Nn2c(nnc2-c2ccccc2F)SC1	DYRK1A inh 51.7 | ADP-Glo artifact inactive
CCN(CC)CCNC(=O)c1cc2c(=O)n(C)c3ccccc3c2n1C	DYRK1A inh 58.4 (no result: GSK3 alpha inh) | ADP-Glo artifact inactive
N#Cc1ccccc1S(=O)(=O)N1CCN(C(=O)Cc2coc3cc(O)ccc23)CC1	none (no result: GSK3B inh, DYRK1A inh)
COCCCn1c(SCC(=O)NC2CCCCC2)nnc1-c1ccncc1	DYRK1A inh 50.8 | ADP-Glo artifact inactive
CC1Cc2cc(/C=C3/SC(=S)NC3=O)ccc2O1 (stereo not drawn)	DYRK1A inh 84.4 | ADP-Glo artifact inactive
C#CCOCCOCCOCCNc1nc(N2CCN(C(=O)CCCCCCCCCCNC(=O)[C@H](CO)n3cc(CCCCCN)nn3)CC2)nc(N2CCN(C(=O)CCCCCCCCCCNC(=O)[C@H](CCCN=C(N)N)n3cc(C[C@@H](C)CC)nn3)CC2)n1	none (no result: GSK3B inh, DYRK1A inh)
Fc1ccc(C2Nc3cccc4cccc(c34)N2)cc1	DYRK1A inh 52.5 | ADP-Glo artifact inactive
c1csc(CNc2ncnc3ccc(-c4ccc5c(c4)OCCO5)cc23)c1	DYRK1A inh 71.9 (no result: GSK3B inh) | ADP-Glo artifact inactive
COc1cc(C(=O)NCC(c2ccco2)N2CCc3ccccc3C2)cc(OC)c1OC (stereo not drawn)	none
Cn1c(C(=O)N2CCN(c3ncccn3)CC2)cc2c(=O)n(C)c3ccccc3c21	none (no result: GSK3 alpha inh)
CC[C@]12c3[nH]c4ccccc4c3CCN1C(=O)C(CC(=O)NCCCOC)C[C@@H]2C(=O)N1CCN(C(=O)c2ccco2)CC1 (stereo partly drawn)	none (no result: GSK3B inh, DYRK1A inh)

Screening results as filed in PubChem.
